In ChEMBL document CHEMBL1132699, “Synthesis and biological evaluation of 2',3'-didehydro-2',3'- dideoxy-5-fluorocytidine (D4FC) analogues: discovery of carbocyclic nucleoside triphosphates with potent inhibitory activity against HIV-1 reverse transcriptase” (J Med Chem, 1999):

Columns and labels:
[1] = target: Human immunodeficiency virus type 1 reverse transcriptase (Human immunodeficiency virus 1) (UniProt Q72547); test: (§1) The compound was tested for inhibitory activity against Recombinant HIV-1 reverse transcriptase
Outline: (§2)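 Extension assay with HIV-1 p66/51 heterodimer RT (1 unit) and r(I)n·(dC)12-18 template-primer (0.05 units/mL). Buffer: Tris-HCl pH 8.0, KCl, MgCl2, DTT, 100 μg/mL BSA, 1 μM [3H]dCTP. Incubated 1 h at 37 °C, stopped with cold 10% TCA/0.05% sodium pyrophosphate for 30 min at 4 °C. Precipitate filter-harvested and counted by beta counting. 3TC-TP served as positive control.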

[2] = target: Human immunodeficiency virus type 1 reverse transcriptase (Human immunodeficiency virus 1, UniProt Q72547); test: as §1; outline: as §2
[3] = test system: LNCaP; test: Tested in vitro for anticancer activity against LNCaP cells; format: functional, cell-based; conditions: Homo sapiens
[4] = test system: SK-MEL-28; test: Tested in vitro for anticancer activity against SK-MEL-28 cells; format: functional, cell-based; conditions: Homo sapiens
[5] = Tested in vitro for cytotoxicity against PBM cells; format: functional, cell-based; conditions: Homo sapiens, PBMC
[6] = test system: 9L; test: Tested in vitro for anticancer activity against 9L cells; format: functional, cell-based; conditions: Rattus norvegicus
Outline: (§3)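 Growth inhibition in human or rat tumour cell lines. Cells cultured with drug in 96-well plates for 5 days (LNCaP, SK-MES-1), 4 days (CEM, MCF-7, SK-MEL-28, HepG2, 9L) or 3 days (PC-3). Solvent-exposed untreated cells served as negative control. Viable, actively metabolizing cells were read by MTT assay. DMSO stocks (40 mM) were diluted in growth medium. IC50 in μM.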

[7] = test system: PC-3; test: Tested in vitro for anticancer activity against PC-3 cells; format: functional, cell-based; conditions: Homo sapiens
[8] = test system: Vero; test: Tested in vitro for cytotoxicity against Vero cells; format: functional, cell-based; conditions: Chlorocebus sabaeus
[9] = test system: HepG2; test: Tested in vitro for anticancer activity against HepG2 cells; format: functional, cell-based; conditions: Homo sapiens
[10] = test system: MCF7; test: Tested in vitro for anticancer activity against MCF-7 cells; format: functional, cell-based; conditions: Homo sapiens
[11] = test system: SK-MES-1; test: Tested in vitro for anticancer activity against SK-MES-1 cells; format: functional, cell-based; conditions: Homo sapiens
[12] = test system: CCRF-CEM; test: Tested in vitro for anticancer activity against CEM cells; format: functional, cell-based; conditions: Homo sapiens
[13] = test system: Human immunodeficiency virus 1; test: (§4) Tested in vitro for anti HIV-1 activity against PBM cells; format: functional, organism-based; conditions: Human immunodeficiency virus 1, PBMC
[14] = test system: Human immunodeficiency virus 1; test: as §4; format: functional; conditions: Human immunodeficiency virus 1, PBMC
[15] = test system: SK-MEL-28; test: The compound was tested in vitro for anticancer activity against SK-MEL-28 cells; format: functional, cell-based; conditions: Homo sapiens; outline: as §3
[16] = test system: 9L; test: The compound was tested in vitro for anticancer activity against 9L cells; format: functional, cell-based; conditions: Rattus norvegicus; outline: as §3

| SMILES | IC90 [1] [µM] | IC50 [2] [µM] | IC50 [3] [µM] | IC50 [4] [µM] | IC50 [5] [µM] | IC50 [6] [µM] | IC50 [7] [µM] | IC50 [8] [µM] | IC50 [9] [µM] | IC50 [10] [µM] | IC50 [11] [µM] | IC50 [12] [µM] | EC50 [13] [µM] | EC90 [14] [µM] | IC50 [15] [µM] | IC50 [16] [µM] |
| --- | --- | --- | --- | --- | --- | --- | --- | --- | --- | --- | --- | --- | --- | --- | --- | --- |
| Nc1nc(=O)n(C2C=CC(COP(=O)(O)OP(=O)(O)OP(=O)(O)O)C2)cc1F (racemic) | 4 | 0.4 |  |  |  |  |  |  |  |  |  |  |  |  |  |  |
| C[C@@H]1C[C@@H]([C@H](O)CC2CC(=O)NC(=O)C2)C(=O)[C@@H](C)C1 [CYCLOHEXIMIDE] |  |  | 1.2 | 1 | 2.1 | 0.2 | 3.5 | 1.2 | 2.5 | 1.5 | 2.7 | 0.12 |  |  |  |  |
| Nc1ccn(C2C=CC(CO)C2)c(=O)n1 (stereo not given) |  |  |  |  | > 100 |  |  | > 100 |  |  |  | > 100 | 9 | 59.9 |  |  |
| Nc1nc(=O)n(C2C=CC(CO)C2)cc1F (stereo not given) |  |  |  |  | > 100 |  |  | > 100 |  |  |  | > 100 | 8.2 | 71 |  |  |
| Nc1ccn(C2C=CC(COP(=O)(O)OP(=O)(O)OP(=O)(O)O)C2)c(=O)n1 (racemic) | 3.4 | 0.38 |  |  |  |  |  |  |  |  |  |  |  |  |  |  |
| CC(=O)Nc1nc(=O)n([C@H]2C=C[C@@H](CO)O2)cc1F |  |  | > 100 | 108 | > 100 |  | > 100 | 103 | > 100 | 62.9 | 84.6 | 14.7 | 1 | 6 |  |  |
| CCCC(=O)OC[C@@H]1C=C[C@H](n2cc(F)c(N)nc2=O)O1 |  |  | > 100 | > 100 | > 100 | > 100 | > 100 | > 100 | > 100 | > 100 | > 100 | > 100 | 0.15 | 0.61 |  |  |
| O=c1[nH]cc(F)c(=O)[nH]1 [FLUOROURACIL] |  |  | > 100 | 4.5 | 5 | 1 | > 100 | 6.81 | 37.9 | 41 | 13.1 | 90.5 |  |  |  |  |
| Nc1nc(=O)n([C@H]2C=C[C@@H](CO)O2)cc1F [DEXELVUCITABINE] |  |  | > 100 | > 100 | > 100 |  | > 10 | > 100 | > 100 | > 100 | > 100 | > 100 | 0.046 | 0.77 |  |  |
| O=C1NC(O)C(F)=CN1[C@H]1C=C[C@@H](CO)O1 (stereo not given in full) |  |  | 67.8 | 21.7 | 32.2 | 1.2 | 63 | 7.9 | 59.3 | 54.1 | 4.2 | 9.1 | 7.9 | 23 |  |  |
| Cc1cn([C@H]2C[C@H](N=[N+]=[N-])[C@@H](CO)O2)c(=O)[nH]c1=O [ZIDOVUDINE] |  |  |  |  | > 100 |  |  |  |  | > 10 | > 100 |  | 0.002 | 0.02 | > 10 |  |
| O=c1[nH]c(=O)n([C@@H]2C=C[C@H](CO)O2)cc1F |  |  | 57.2 | 7.45 | 2.3 | 1.9 | 83.4 | 32 | 35.4 | 15.8 | 4.6 | 12.9 | 0.26 | 3 |  |  |
| Nc1ccc([C@@H]2CS[C@H](OP(=O)(O)OP(=O)(O)OP(=O)(O)O)O2)c(O)n1 | 29.8 |  |  |  |  |  |  |  |  |  |  |  |  |  |  |  |
| CCCCC(=O)OC[C@@H]1C=C[C@H](n2cc(F)c(N)nc2=O)O1 |  |  | > 100 | > 100 | > 100 |  | > 100 | > 100 | > 100 | > 100 | > 100 | 124 | 0.056 | 0.34 |  |  |
| CC(=O)OC[C@@H]1C=C[C@H](n2cc(F)c(N)nc2=O)O1 |  |  |  | > 100 | > 100 |  | > 100 | > 100 | > 100 |  | > 100 | > 100 | 0.13 | 0.4 |  |  |
| Nc1nc(=O)n([C@@H]2C=C[C@H](CO)O2)cc1F [ELVUCITABINE] |  |  | 55.2 | > 100 | 12.9 |  | > 100 | 9.4 | 118 | 82.8 | 99.1 | 0.46 | 0.034 | 0.16 |  |  |
| CCCNc1nc(=O)n([C@H]2C=C[C@@H](CO)O2)cc1F |  |  | > 100 | > 100 | 34.7 |  | > 100 | > 100 | > 100 | > 100 | > 100 | > 100 | > 100 | > 100 |  |  |
| Nc1ccc([C@@H]2CS[C@H](OP(=O)(O)OP(=O)(O)OP(=O)(O)O)O2)c(=O)[nH]1 |  | 3.6 |  |  |  |  |  |  |  |  |  |  |  |  |  |  |
| Nc1nc(=O)n([C@@H]2C=C[C@@H](CO)O2)cc1F |  |  | > 100 | > 100 | > 100 | > 100 | > 100 | > 100 | > 100 | > 100 | > 100 | > 100 | 20 | 70 |  |  |
| Nc1nc(=O)n([C@H]2C=C[C@@H](CO)O2)cc1Br |  |  | > 100 | > 100 | 91.6 |  | > 100 | > 100 | > 100 | > 100 | > 100 | 42.5 | > 10 | > 10 |  |  |
| O=c1[nH]c(=O)n([C@@H]2C=C[C@@H](CO)O2)cc1F |  |  | 85.8 | 9.8 | 47.4 |  | > 100 | 3 | 37.1 | 67.3 | 10 | 11.4 | 7.5 | 23 |  | 2.4 |
| Nc1nc(=O)n([C@H]2C=C[C@@H](COP(=O)(O)OP(=O)(O)OP(=O)(O)O)C2)cc1F (racemic) | 2.2 | 0.27 |  |  |  |  |  |  |  |  |  |  |  |  |  |  |
| Nc1nc(=O)n([C@H]2C=C[C@@H](CO)O2)cc1I |  |  | > 100 | > 100 | 98.3 |  | > 100 | > 100 | > 100 | > 100 | > 100 | 107 | > 10 | > 10 |  |  |
